Screening results deposited in PubChem BioAssay by several laboratories.
RAM network inh: yeast RAM network inhibition. S. cerevisiae dse1pr::URA3 reporter, 5-FOA growth OD615, 2 d; analog-sensitive cbk1-as2 kinase mutant strain. inhibition, % at 50 µM. 190,000 tested, 1.8% active;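 active = inhibition above a set limit, 3 SD over mean compound inhibition, cut at about 8.4% in these data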;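 note: 0% = DMSO-only wells with no growth and 100% = 10 µM 1-NA-PP1 full growth; inhibition rescues growth on 5-FOA so higher OD means more RAM inhibition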
Yeast growth inh: chemicals that inhibit yeast BB579 growth in restrictive medium (lifespan-shortening candidates) | S. cerevisiae BB579 growth, OD615, 48 h | 140,000 tested, 0.51% active | AID 804 | inhibition, % at 10 µM;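 active = inhibition above a set limit, 3 SD over the mean compound inhibition, cut at about 44% in these data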
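Test system: DeaD yeast strain BB579 / Buffer or medium: restrictive glucose-based CSMM-D medium / Doses: single 10 µM dose / Schedule: 4 h cell preincubation, 48 h compound exposure, 30 °C humidified / Technique: culture absorbance at 615 nm / Controls: amphotericin B positive control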
Phagocyt inh: macrophage phagocytosis inhibition; 110,000 tested, 0.07% active; inhibition, % at 5 µM; J774A.1 macrophage IgG-bead phagocytosis, imaging; AID 1029;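 active = inhibition above the mean of the plate negative controls plus 5 SD, cut at about 13% in these data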;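 note: phagocytic index as fraction of beads internalized from green versus red external bead signal; plate controls were DMSO negative control for no effect and cytochalasin-D positive control for full effect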
Yeast life ext: extends the lifespan of yeast | AID 775 | S. cerevisiae growth with nicotinamide, OD615; deaD strain in restrictive glucose medium | 130,000 tested, 0.68% active | inhibition of the nicotinamide effect, % at 10 µM;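 active = inhibition above a set limit, placed 3 SD over the median of all compounds, cut at about 26% in these data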;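 note: 0% = nicotinamide-treated wells and 100% = cells grown without nicotinamide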
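Buffer or medium: CSMM-D glucose medium, restrictive; test system: modified budding yeast, DeaD strain; compound: single dose 10 µM compound, 0.25% DMSO; schedule: culture preincubation 4 h, compound exposure 48 h, both 30 °C; detection: optical density (absorbance) at 615 nm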
RAM 5-FOA: RAM network inhibition, efflux-deficient strain. shares compounds with RAM network inh. S. cerevisiae efflux-deficient reporter strain, 5-FOA growth OD615, 2 days. max inhibition, %. 1,200 tested, under 10 active. AID 1305; call rule not given here;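 note: plate controls were vehicle for no effect and reference inhibitor for full effect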
Numbers without * were called inactive; nt = not tested or not shown. Sampled rows, rich in hits. Any-hit rate of the full collection: about 2.7%.

SMILES	RAM network inh	Yeast growth inh	Phagocyt inh	Yeast life ext	RAM 5-FOA
O=C(COC(=O)c1ccccc1C(=O)c1ccc(Cl)cc1)NC(c1ccccc1)c1ccccc1	3.4	-17.8	-9.6	-2.5	nt
CC(C)(C)CNc1cc(N2CCCC2)ccc1[N+](=O)[O-]	5.6	-2.9	nt	1.2	nt
Cc1onc(-c2c(Cl)cccc2Cl)c1C(=O)NCC1CCCO1 (configuration not stated)	-0.6	-23.1	-4.8	-0.8	nt
COC(=O)C1=CN(Cc2cccs2)C=C(C(=O)OC)C1c1cccc(Cl)c1	13.3*	nt	nt	nt	2.5
COc1cc(-c2nnc(-c3ccccc3)o2)cc(OC)c1OC	23.0*	6.0	nt	nt	3.0
COc1ccc2c(c1)C(C)CC(C)(C)N2C(=O)CSc1nc2ccccc2s1 (configuration not stated)	13.3*	-21.2	nt	-5.2	4.2
O=C(Nc1ccccc1-c1nnc(SCc2ccccc2Cl)o1)c1ccccc1	11.7*	-15.6	0.2	-6.3	3.3
COc1ccc(NC(=S)N2CCN(C/C=C/c3ccccc3)CC2)cc1	0.6	-25.1	-8.4	-0.4	nt
CSc1nnc(-c2sccc2-n2cccc2)o1	1.4	nt	nt	nt	nt
CC(C)CN1C(=O)c2ccc(C(=O)Nc3c[nH]c(=O)[nH]c3=O)cc2C1=O	5.0	nt	nt	nt	nt
COc1ccc(C(=O)/C=C/c2ccc(N3CCCCC3)c([N+](=O)[O-])c2)c(OC)c1	17.4*	-41.8	-8.5	3.7	3.8
O=C(COC(=O)CCN1C(=O)/C(=C\C=C\c2ccccc2)SC1=S)Nc1ccc(Br)cc1	15.6*	nt	nt	nt	2.3
CCc1ccc(NC(=O)Cn2c(SC)nc3ccccc32)cc1	20.6*	-13.1	-0.4	-2.0	2.9
CCOc1ccccc1N(C(=O)CNC(=O)c1ccco1)C(C(=O)NC(C)(C)C)c1ccncc1 (configuration not stated)	0.5	-23.0	1.1	-6.1	nt
COC(=O)Cc1ccc(N(Cc2ccccc2F)S(=O)(=O)c2ccc(C)cc2)cc1	20.0*	-11.3	-2.4	10.2	2.5
O=C(Nc1ccc2c(c1)OCO2)c1ccc(COc2ccc3c(c2)CCC3)o1	11.5*	-35.0	-1.3	-7.5	3.0
Brc1ccc(Cn2c(-c3ccc(Br)o3)nc3ccccc32)o1	13.1*	-48.7	-2.7	2.1	3.3
CCOC(=O)C1=C(CSc2nc(-c3ccccc3)ccc2C#N)OC(N)=C(C#N)C1c1ccc(OC)cc1 (configuration not stated)	18.7*	-36.9	nt	-11.8	4.0
O=C(CSc1nc2ccccc2c(=O)n1CCC(=O)N1CCCCC1)NCc1ccccc1	18.3*	-14.6	nt	25.1	1.8
CCOC(=O)C(C)Sc1cc(CS(=O)(=O)c2ccccc2)nc(-c2ccccc2)n1 (configuration not stated)	11.8*	-23.9	nt	31.2	3.3
CCN(CC)S(=O)(=O)c1ccc(C(=O)N(c2ccc(C)cc2)C2C=CS(=O)(=O)C2)cc1 (configuration not stated)	2.4	nt	nt	nt	nt
COc1cccc(C(=O)CSc2nnc(-c3cc(OC)c(OC)c(OC)c3)o2)c1	13.3*	-61.6	0.2	-4.8	3.0
Cc1ccc(NC(=O)CCSc2nnnn2-c2ccc3c(c2)OCO3)cc1C	11.6*	-49.2	-0.7	-8.0	2.4
O=C(OC(c1ccc(NS(=O)(=O)c2ccccc2)cc1)(C(F)(F)F)C(F)(F)F)c1ccccc1	12.6*	-14.9	-6.0	9.6	1.8
COc1ccc(N=Nc2nc3cc(Br)c(Br)cc3n2C)c(OC)c1	1.4	-15.4	-6.4	-3.3	nt
SMILES	RAM network inh	Yeast growth inh	Phagocyt inh	Yeast life ext	RAM 5-FOA
O=C(CSc1nnc(Cc2cccs2)n1Cc1ccco1)Nc1cc(Cl)cc(Cl)c1	11.5*	-54.2	-2.6	-2.2	0.9
Cc1ccccc1N(C)S(=O)(=O)c1ccc2[nH]cc(C(=O)NCC3CCCO3)c(=O)c2c1 (configuration not stated)	1.8	-110.5	nt	-8.0	nt
CCCCn1c(SCC(=O)Nc2nccs2)nc2ccccc2c1=O	2.6	-58.3	nt	-19.1	nt
COc1ccc(C2=NN(C(C#N)c3ccc(OC)cc3)C(c3ccccc3)C2)cc1 (configuration not stated)	14.2*	-18.3	-6.1	0.2	1.9
C=CC(=O)NC(C)(C)CCN1CCOCC1	3.5	nt	nt	nt	nt
CC1CC(C)CN(c2ccc([N+](=O)[O-])nc2)C1 (configuration not stated)	0.2	nt	nt	nt	nt
CCOC(=O)C1=C(Cc2ccc(F)cc2)C(=O)c2ccccc2C1=O	5.6	-10.2	0.2	6.8	nt
COc1cccc(-c2c(C#N)c(N)nc3c2c(=O)nc2sccn23)c1	0.4	nt	nt	nt	nt
O=C(c1oc2ccccc2c1CSCc1ccccc1)N1CCN(c2ncccn2)CC1	12.4*	-33.8	-2.8	-6.1	1.5
COC(=O)c1cc2c(ccn2-c2ccc(F)cc2)n1Cc1ccc(OC)cc1	15.3*	-31.9	-8.6	5.6	4.0
O=C(Nc1cc(Sc2ccccn2)cc([N+](=O)[O-])c1)c1cccc(Cl)c1	11.8*	-31.8	nt	-0.7	1.3
O=C1c2cccc3cccc(c23)C(=O)N1OS(=O)(=O)c1ccccc1	2.5	-78.4	-0.5	-14.2	nt
CCOc1ccc(CNC(=O)CCn2c(=O)oc3ccccc32)cc1	3.2	-50.5	-0.7	-3.7	nt
COc1ccc(-c2nc3ccccc3c(=O)n2CCOc2ccc(C)cc2C)cc1	14.8*	-25.9	-8.2	6.6	6.2
CCOc1ccc(CCNC(=O)C2=C(C)C(=O)OC23CCCCC3)cc1OCC	-1.1	nt	nt	nt	nt
COn1c(SCc2ccccc2)nc2ccccc2c1=O	12.3*	-8.2	nt	-23.8	4.7
O=C(CCCn1c(SCc2cccc(F)c2)nc2ccccc2c1=O)NCC1CCCO1 (configuration not stated)	16.0*	nt	nt	nt	1.3
CCOc1ccc(OCc2ccc(C(=O)Nc3ccc(Cl)cn3)o2)cc1	4.0	-8.7	-1.1	-19.0	nt
Cc1ccc(NC(=O)CSc2nnc(-c3cccs3)n2Cc2ccco2)cc1	12.0*	2.0	-1.4	-13.8	0.9
COCCN(Cc1nc(C2(c3ccc(C)cc3)CCCC2)no1)C(C)C	-0.8	nt	nt	nt	nt
CC(C)(C)c1nn2cnnc2n(/N=C/c2ccccc2)c1=O	0.8	1.8	-5.3	8.7	nt
CCCC(=O)Nc1cc(S(=O)(=O)N(CC)CC)ccc1Cl	2.4	-3.9	10.4	0.2	nt
O=C(O)c1ccc(Cl)c(NC(=S)NC(=O)c2ccccc2[N+](=O)[O-])c1	1.5	nt	nt	nt	nt
O=C(/C=C/c1ccc(Cl)cc1Cl)NCCSCc1ccccc1	15.9*	-37.8	-11.9	-1.6	3.9
O=C(CSc1nnc(Cc2cc(=O)[nH]c(=O)[nH]2)n1-c1ccc(Cl)cc1)N1CCc2ccccc21	6.2	nt	nt	nt	nt
SMILES	RAM network inh	Yeast growth inh	Phagocyt inh	Yeast life ext	RAM 5-FOA
CCOC(=O)c1c(NC(=O)C2C3CCC(O3)C2C(=O)O)sc(C)c1-c1ccc(F)cc1 (configuration not stated)	4.8	-40.4	nt	-9.5	nt
N#CC(C#N)=C(Nc1ccc(F)cc1)SCc1cccc(Br)c1	13.8*	-72.6	-2.2	5.5	2.7
COc1ccc(CNc2oc(-c3cccc4ccccc34)nc2C#N)cc1	14.9*	-30.9	nt	-5.8	2.6
CN(c1ccc(C(=O)NCCSCc2ccc(Cl)cc2)cc1)S(=O)(=O)c1ccccc1	20.0*	-46.3	-4.8	6.0	2.9
O=C(c1ccc(C(F)(F)F)cc1)N1CCC(=O)N(C(COCc2ccccc2)Cc2ccccc2)CC1 (configuration not stated)	25.6*	-28.6	nt	13.5	2.2
Cc1c(C(=O)NCCSCc2ccccc2)cccc1[N+](=O)[O-]	-1.2	nt	nt	nt	nt
